Published values from different studies.
Each line is one published result; the experiments were not run side by side.
Target: Ephrin type-A receptor 7 (EPHA7, Homo sapiens, UniProt Q15375)

For `CCCOc1ccc(OC)c(F)c1C(=O)c1ccc(C(=O)N[C@@H]2CNC[C@H]2NC(=O)c2ccc3[nH]ncc3c2)cc1`, the remaining activity was 29% (enzyme activity, inhibitor; 10 µM).
`CCN(CC)CCNC(=O)c1c(C)[nH]c(/C=C2\C(=O)Nc3ccc(F)cc32)c1C` gave an inhibition of 3% (enzyme activity, inhibitor; 0.3 µM).
The inhibition of `COc1cccc2c(NCc3ccccc3)nc(-n3c(N)nc4ccccc43)nc12` is reported as 2.9% (target engagement in cells, inhibitor, chemoproteomics; 20 mM).
`CNC(=O)c1cc2c(Oc3ccc(NC(=O)C4(C(=O)Nc5ccc(F)cc5)CC4)cc3)ccnc2cc1OC` gave an inhibition of 96% (enzyme activity, inhibitor, radiometric; 1 µM).
The inhibition of `CCCS(=O)(=O)Nc1ccc(F)c(C(=O)c2c[nH]c3ncc(-c4ccc(Cl)cc4)cc23)c1F` is reported as < 10% (enzyme activity, inhibitor; 1 µM).
`CCCOc1ccc([C@H]2[C@H](C(=O)O)[C@@H](c3ccc4c(c3)OCO4)CN2CC(=O)Nc2c(CC)cccc2CC)cc1` has a remaining binding of 98% (cell-free assay, competition with immobilised ligand; 1 µM).
For `c1ccc(CNc2nc(N3CCOc4ccccc43)nc3c2CCCC3)cc1`, the inhibition was 12% (target engagement in cells, inhibitor, chemoproteomics; 20 mM).
The activity vs control of `Cc1cc(NC(=O)c2cccc3cc(-c4cccc5[nH]nc(N)c45)ccc23)ccc1F` is reported as 96% (enzyme activity, inhibitor; 0.1 µM).
With `CC(=O)c1c(NS(C)(=O)=O)c2cc(-c3ccc(Cl)cc3)c(-c3ccc(Cl)cc3Cl)nc2n(C)c1=O` the remaining binding was 100% (cell-free assay, competition with immobilised ligand; 1 µM).
With `CC(C)(C)c1nc2c(s1)c1nc(N)ncc1c1ccc(NS(=O)(=O)c3c(F)cccc3F)c(F)c12` the remaining activity was 96% (enzyme activity, inhibitor, radiometric; 1 µM).
For `CNC(=O)c1cc(Oc2ccc(NC(=O)Nc3ccc(Cl)c(C(F)(F)F)c3)cc2)ccn1`, the inhibition was 30% (enzyme activity, inhibitor; 0.3 µM).
For `CO[C@@H](C)c1c(Nc2ccc([C@@H](N(C)C(=O)C3CCS(=O)(=O)CC3)C(F)(F)F)cc2)cnc2cc(Cl)nn12`, the remaining binding was 87% (cell-free assay, competition with immobilised ligand; 1 µM).
`O=C(Nc1cnn(-c2csc(C(=O)NC3COC3)c2)c1)Nc1c(F)cccc1Cl` gave a remaining activity of 91.2% (enzyme activity, inhibitor; 5 µM).
For `Cn1nc(C(=O)NCc2ccc(C(=O)O)cc2)cc1-c1ccc2[nH]ccc2c1`, the remaining binding was 82% (cell-free assay, competition with immobilised ligand; 0.1 µM).
With `Cc1cnc(NC2CCOCC2)nc1-n1cnc(C(=O)NC(CN)c2cc(F)cc(Cl)c2)c1` (stereo not drawn) the remaining activity was 88% (enzyme activity, inhibitor, radiometric; 1 µM).
The remaining signal of `O=C1NC(=O)c2cc(Nc3ccc(F)cc3)c(Nc3ccc(F)cc3)cc21` is reported as 84.6% (cell-free assay; 0.5 µM).
The remaining binding of `O=C(NCc1ncc(C(F)(F)F)cc1Cl)c1ccc2c(c1)C1(CCS(=O)(=O)CC1)[C@H](C1CC1)N2S(=O)(=O)c1ccc(F)cc1` is reported as 100% (cell-free assay, competition with immobilised ligand; 1 µM).
`CC/C(=N\NC(=O)NCc1cccc(O)c1)c1ccc(O)c(C)c1O` has an inhibition of -0.5% (enzyme activity, inhibitor; 0.1 µM).
The remaining binding of `O=C(NS(=O)(=O)c1ccc(NCC2CCOCC2)c([N+](=O)[O-])c1)c1ccc(N2CCN(Cc3ccc(C(F)(F)F)cc3-c3ccc(Cl)cc3)CC2)cc1Oc1cnc2[nH]ccc2c1` is reported as 88% (cell-free assay, competition with immobilised ligand; 1 µM).
`O=C1Nc2ccc(Cl)cc2C1=Cc1cc(Cl)c(O)c(Cl)c1` gave a remaining signal of 97.5% (cell-free assay; 0.5 µM).
For `Cc1ccc(Nc2nccc(N(C)c3ccc4c(C)n(C)nc4c3)n2)cc1S(N)(=O)=O`, the inhibition was 34% (enzyme activity, inhibitor; 10 µM).
